Results: ChEMBL document CHEMBL2062479, “Synthesis and biological evaluation of derivatives of 2-{2-fluoro-4-[(2-oxocyclopentyl)methyl]phenyl}propanoic acid: nonsteroidal anti-inflammatory drugs with low gastric ulcerogenic activity” (J Med Chem, 2012)
pIC50: −log10 of the molar value. Activity calls are given as the source filed them. No cut-off for these calls is given here.

Columns and labels:
Rattus norvegicus [1] = assay: Antiinflammatory activity against Wistar rat assessed as inhibition of carrageenan induced edema volume at 37.3 uM/kg, po administered 1 hr prior carrageenan-challenge measured after 3 hrs post challenge; assay type: functional
How it was run: (§1)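 Oral dose of 37.3 μM/kg. Carrageenan (1%) was injected intradermally into the left hindpaw 1 h later. Edema was measured 3 h and 6 h after challenge, and relative inhibition of the edema volume increase was calculated. Mean ± SEM, n = 3−6.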

[2] = target: T1, Prostaglandin G/H synthase 2 (Homo sapiens, UniProt P35354); assay: Inhibition of LPS-stimulated human whole blood COX-2 assessed as inhibition of PGE2 production by EIA
T1 sequence (P35354 whole entry): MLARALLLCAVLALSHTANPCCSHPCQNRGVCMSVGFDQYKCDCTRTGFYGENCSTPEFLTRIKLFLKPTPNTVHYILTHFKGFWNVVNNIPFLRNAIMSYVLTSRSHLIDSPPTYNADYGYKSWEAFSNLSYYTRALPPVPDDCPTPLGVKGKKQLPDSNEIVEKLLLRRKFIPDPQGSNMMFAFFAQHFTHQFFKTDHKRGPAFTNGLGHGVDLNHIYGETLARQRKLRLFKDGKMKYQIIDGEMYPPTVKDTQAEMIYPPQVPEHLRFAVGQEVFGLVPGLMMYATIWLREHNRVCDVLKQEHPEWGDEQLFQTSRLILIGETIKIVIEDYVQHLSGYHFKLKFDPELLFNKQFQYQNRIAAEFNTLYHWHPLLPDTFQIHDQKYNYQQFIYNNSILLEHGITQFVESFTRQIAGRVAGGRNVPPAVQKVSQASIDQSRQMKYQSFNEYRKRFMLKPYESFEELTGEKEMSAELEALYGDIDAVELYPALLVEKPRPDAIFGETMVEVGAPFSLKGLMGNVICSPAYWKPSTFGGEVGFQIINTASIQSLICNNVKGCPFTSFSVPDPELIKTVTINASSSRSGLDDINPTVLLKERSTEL
How it was run: (§2)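 Human whole blood COX-1 and COX-2 assay run over a range of test concentrations. IC50 was fitted to a four-parameter logistic dose−response curve, and the COX-1/COX-2 ratio was computed from the two IC50 values. Mean ± SEM, n = 3−6.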

Rattus norvegicus [3] = assay: Antiinflammatory activity against Wistar rat assessed as inhibition of carrageenan induced edema volume at 37.3 uM/kg, po administered 1 hr prior carrageenan-challenge measured after 6 hrs post challenge; assay type: functional; how it was run: as §1
[4] = target: T2, Prostaglandin G/H synthase 1 (Homo sapiens, UniProt P23219); assay: Inhibition of human whole blood COX-1 assessed as inhibition of TXB2 production at 10 uM by EIA
How it was run: (§3)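 Human whole blood COX assay, with COX-1 and COX-2 read as prostaglandin biosynthesis. Relative inhibition (%) was taken at fixed test concentrations of 10 and 100 μM. Mean ± SEM, n = 3−6.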

[5] = target: T2, Prostaglandin G/H synthase 1; assay: Inhibition of human whole blood COX-1 assessed as inhibition of TXB2 production by EIA; how it was run: as §2
Homo sapiens = species: Homo sapiens; assay: Selectivity index, ratio of IC50 for human COX1 to IC50 for human COX2; how it was run: as §2
[6] = target: T3, Prostaglandin G/H synthase 2 (Homo sapiens) (UniProt P35354); assay: Inhibition of LPS-stimulated human whole blood COX-2 assessed as inhibition of PGE2 production at 100 uM by EIA; how it was run: as §3
T3 sequence (whole entry): T1 sequence (P35354 whole entry)

Rattus norvegicus [7] = assay: Toxicity in rat assessed as gastric ulcerogenic activity at 7.45 mM/kg, po measured after 8 hrs; assay type: organism-based, Stomach; details: in vivo, 7450 µM
How it was run: (§4)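 Rats were given oral doses of 0.37, 0.75, 1.12, 1.86, 3.73 or 7.45 mM/kg. Stomachs were removed 8 h later and scored for hemorrhagic damage. Mean ± SEM, n = 3−6.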

[8] = target: T3, Prostaglandin G/H synthase 2 (Homo sapiens); assay: Inhibition of LPS-stimulated human whole blood COX-2 assessed as inhibition of PGE2 production at 10 uM by EIA; how it was run: as §3
[9] = target: T2, Prostaglandin G/H synthase 1; assay: Inhibition of human whole blood COX-1 assessed as inhibition of TXB2 production at 100 uM by EIA; how it was run: as §3
Rattus norvegicus [10] = assay: Toxicity in rat assessed as gastric ulcerogenic activity at 0.37 to 7.45 mM/kg, po measured after 8 hrs; assay type: organism-based, Stomach; details: in vivo; how it was run: as §4
Rattus norvegicus [11] = assay: Antiinflammatory activity against Wistar rat assessed as inhibition of carrageenan induced edema volume at 3.73 to 37.3 uM/kg, po administered 1 hr prior carrageenan-challenge measured after 3 to 6 hrs post challenge; assay type: functional, organism-based
How it was run: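 Rats dosed orally at 3.73, 11.2 or 37.3 μM/kg. Carrageenan (1%) was injected intradermally into the left hindpaw 1 h after dosing. Footpad edema was measured 3 and 6 h after carrageenan, and relative inhibition of the edema volume increase was calculated. Mean ± SEM, n = 3−6.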

T2 sequence (P23219 whole entry): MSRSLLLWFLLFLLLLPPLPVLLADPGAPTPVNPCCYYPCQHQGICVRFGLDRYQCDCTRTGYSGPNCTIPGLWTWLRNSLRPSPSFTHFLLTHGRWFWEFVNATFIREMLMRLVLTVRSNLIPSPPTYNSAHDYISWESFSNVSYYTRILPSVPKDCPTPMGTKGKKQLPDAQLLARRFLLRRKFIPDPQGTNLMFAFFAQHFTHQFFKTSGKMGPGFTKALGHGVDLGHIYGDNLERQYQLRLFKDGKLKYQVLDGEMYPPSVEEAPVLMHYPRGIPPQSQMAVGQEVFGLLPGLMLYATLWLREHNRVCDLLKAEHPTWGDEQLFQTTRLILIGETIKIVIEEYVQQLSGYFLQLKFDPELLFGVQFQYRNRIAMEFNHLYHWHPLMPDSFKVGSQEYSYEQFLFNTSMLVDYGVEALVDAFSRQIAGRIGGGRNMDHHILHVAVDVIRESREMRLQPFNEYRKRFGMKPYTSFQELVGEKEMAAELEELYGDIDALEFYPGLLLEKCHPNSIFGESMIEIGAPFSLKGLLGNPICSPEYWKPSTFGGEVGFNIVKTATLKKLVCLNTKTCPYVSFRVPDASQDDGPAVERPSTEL

Compound	inhibition (INH) (Rattus norvegicus [1])	pIC50 [2]	inhibition (INH) (Rattus norvegicus [3])	inhibition [4]	pIC50 [5]	Ratio IC50 (Homo sapiens)	inhibition [6]	Activity (Rattus norvegicus [7])	inhibition [8]	inhibition [9]	Activity (Rattus norvegicus [10])	inhibition (Rattus norvegicus [11])
CC(C(=O)O)c1ccc(OC2CCCC2)cc1F (stereo not given)	40.4%	4.58	51.9%	65%	5.52	0.1	96.4%	Non-toxic	39.7%	81.4%	Non-toxic	–
CC(C(=O)O)c1ccc(NC2CCCCC2)cc1F (stereo not given)	<0%	–	19.2%	0%	–	–	30%	–	0%	0%	–	–
CC(C(=O)O)c1cc(F)c(CC2CCCC2=O)cc1F (stereo not given)	<0%	–	<0%	0%	–	–	84.8%	–	15%	81%	–	–
CC(C(=O)O)c1ccc(OC2CCCC2=O)cc1F (stereo not given)	30.3%	4.62	25%	80.6%	5.82	0.1	82.5%	–	27.6%	82.3%	–	–
CC(C(=O)O)c1ccc(CC2CCCC2=O)cc1 (stereo not given) [LOXOPROFEN]	44%	–	53.1%	35%	–	2.3	97.4%	–	53.2%	87.5%	Toxic	–
CCC(=O)C(C)Cc1ccc(C(C)C(=O)O)c(F)c1 (stereo not given)	<0%	–	<0%	0%	–	–	0%	–	0%	13.5%	–	–
CC(C(=O)O)c1ccc(N[C@H]2CCC[C@@H]2O)cc1F (stereo not given in full)	20.6%	4.85	5.7%	54.6%	5.05	0.7	77.6%	–	45.3%	83.4%	–	–
CC(C(=O)O)c1ccc(Cc2cccs2)cc1F (stereo not given)	12.5%	4.89	28%	27.4%	4.70	1.5	89.2%	–	45.8%	76.5%	–	–
CC(C(=O)O)c1ccc(CC2CCCC2=O)cc1F (stereo not given)	41.8%	–	54.1%	32.7%	–	1.7	81.8%	–	44.2%	85.7%	Non-toxic	Active
CC(C(=O)O)c1ccc(Cc2ccsc2)cc1F (stereo not given)	40.2%	5.08	33.4%	53.9%	5.02	1.2	99.5%	–	60.2%	87.4%	Toxic	–
CC(C(=O)O)c1c(F)cc(CC2CCCC2=O)cc1Br (stereo not given)	<0%	–	<0%	13.8%	–	–	0%	–	0%	49.7%	–	–
CC(C(=O)O)c1ccc(Cc2ccoc2)cc1F (stereo not given)	32.7%	5.40	45.2%	30.9%	4.52	7.6	90.9%	–	58.7%	57.5%	Non-toxic	–
CCC(Cc1ccc(C(C)C(=O)O)c(F)c1)C(C)=O (stereo not given)	20.9%	–	20.2%	78%	–	–	82.2%	–	0%	98.1%	–	–
CC(C(=O)O)c1ccc(S[C@H]2CCC[C@@H]2O)cc1F (stereo not given in full)	<0%	–	<0%	0%	–	–	64.4%	–	0%	47.6%	–	–
CC(C(=O)O)c1ccc(NC2CCCC2)cc1F (stereo not given)	45.5%	4.67	60.1%	34.7%	4.81	0.7	91.9%	Non-toxic	40.7%	92%	Non-toxic	Active
CC(C(=O)O)c1c(F)cc(CC2CCCC2=O)cc1F (stereo not given)	21.6%	–	17.7%	11.3%	–	–	70.9%	–	0%	79.3%	–	–
CC(C(=O)O)c1ccc(Cc2ccco2)cc1F (stereo not given)	38.9%	5.39	45.8%	26.3%	4.67	5.3	96.1%	–	64.1%	79.9%	Non-toxic	–
CC(C(=O)O)c1ccc(O[C@H]2CCC[C@@H]2O)cc1F (stereo not given in full)	<0%	–	13.3%	10.4%	–	–	80.2%	–	25.4%	78.2%	–	–
CC(C(=O)O)c1ccc(SC2CCCC2)cc1F (stereo not given)	<0%	–	9.5%	4.7%	–	–	80.1%	–	15.6%	87.9%	–	–
CC(C(=O)O)c1c(F)cc(CC2CCCC2=O)cc1-c1ccc(O)cc1 (stereo not given)	<0%	–	<0%	0%	–	–	38%	–	15.4%	7.2%	–	–
CC(C(=O)O)c1ccc(SC2CCCC2=O)cc1F (stereo not given)	38%	–	27.2%	0%	–	–	93.1%	–	55.5%	60.7%	–	–
Cc1ccc(-c2cc(C(F)(F)F)nn2-c2ccc(S(N)(=O)=O)cc2)cc1	–	–	–	–	–	22.7	–	–	–	–	–	–
CC(C(=O)O)c1ccc(N[C@H]2CCCC[C@@H]2O)cc1F (stereo not given in full)	<0%	–	<0%	0%	–	–	76.7%	–	28.3%	0%	–	–
